For data set [1], the system named is 9L glioma cells. Put plainly: In vitro cell uptake studies in 9L cells. In kind it is cell-based. As to conditions: time course up to 2 h. The method in brief: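 9L gliosarcoma cells were grown in DMEM with 10% FBS and 1% penicillin/streptomycin at 37 °C, 5% CO2. They were seeded at 2.0 × 10^5 cells/well 24 h ahead and rinsed with warm PBS containing Ca2+/Mg2+. Radiotracer in PBS (~500,000 cpm/mL/well) was applied for 5, 30, 60 or 120 min at 37 °C. Cells were washed in ice-cold Ca/Mg-free PBS, lysed in 1 M NaOH and gamma-counted. Uptake is %ID/100 μg Lowry protein, in triplicate.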

In a further data set the test system is 9L xenograft. Kind of data set: In vivo biodistribution in Fisher rats with 9L glioma tumors. As to conditions: for Tumor uptake: 9L tumor, n = 5; for Tumor uptake / Blood uptake / Bone uptake / Brain uptake / Heart uptake / Kidney uptake / Liver uptake / Lung uptake / Muscle uptake / Pancreas uptake / Skin uptake / Spleen uptake: mean ± SD; for Blood uptake / Bone uptake / Brain uptake / Heart uptake / Kidney uptake / Liver uptake / Lung uptake / Muscle uptake / Pancreas uptake / Skin uptake / Spleen uptake: six rats.

The test system of a further data set is 9L tumor. Put plainly: Small animal imaging with a microPET in 9L tumor bearing rats. As to conditions: after intravenous injection, dynamic PET scan. Format: in vivo, F344 rats. The method, boiled down:
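Rats bearing 9L xenografts were anaesthetised with 1–2% isoflurane and given 30–37 MBq (0.8–1 mCi) of radiotracer via the lateral tail vein. Dynamic small-animal PET acquisition started at injection and ran 2 h (5 min frames, 0.5 mm3 voxels), with a heating pad for body temperature. Region-of-interest analysis gave tissue time-activity curves.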

The test system of data set [2] is 9L glioma cells. Put plainly: Uptake mechanism. As to conditions: 30 min incubation. Format: cell-based. The method in brief: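 The plating, washing, lysis and counting of 9L cells were as in the uptake assay. The radiotracer in PBS was co-incubated with MeAIB, L-Ala, L-Ser, BCH, D-Met or NEM at 0.5, 1 or 5 mM. For sodium dependence, PBS was replaced by Na+-free buffer (143 mM choline chloride, 2.68 mM KCl, 1.47 mM KH2PO4). Incubation was 30 min at 37 °C. Values are normalised to uninhibited uptake in PBS, n = 3.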

For a further data set, the system named is LAT2. To be noted: cited from earlier work.
The mark [3] stands for this setting: 30 min after single intravenous injection.
Setting [4] is: 60 min after single intravenous injection.

Results on two compounds are retold here after PMC3065024 (Nuclear medicine and biology, 2011).

Each structure is given as a SMILES string.

Turning to `N[C@@H](Cc1ccc(CC[18F])cc1)C(=O)O` [FEP, p-(2-[^18F]fluoroethyl)-L-phenylalanine], the “Maximum uptake relative to FET” value in the data set on 9L glioma cells [1] is given as “about 1.4 fold”. Further, in the data set on 9L xenograft (setting [3]), the Tumor uptake is recorded as 0.82 ± 0.06 % ID/g, the Blood uptake was 0.73 ± 0.08 % ID/g, the Bone uptake came to 0.41 ± 0.03 % ID/g and the Brain uptake was found to be 0.53 ± 0.03 % ID/g. In the data set on 9L xenograft (setting [3]), this compound returned a Heart uptake of 0.70 ± 0.07 % ID/g, a Kidney uptake of 0.72 ± 0.05 % ID/g, a Liver uptake of 0.71 ± 0.07 % ID/g and a Lung uptake of 0.68 ± 0.08 % ID/g. Further, in the data set on 9L xenograft (setting [3]), the Muscle uptake worked out at 0.58 ± 0.05 % ID/g, the Pancreas uptake amounted to 2.66 ± 0.20 % ID/g, the Skin uptake is listed as 0.57 ± 0.07 % ID/g and the Spleen uptake worked out at 0.75 ± 0.06 % ID/g. In addition, in the data set with 9L xenograft (setting [4]), the Tumor uptake is listed as 0.90 ± 0.20 % ID/g, the Blood uptake is recorded as 0.65 ± 0.05 % ID/g, the Bone uptake is reported as 0.41 ± 0.04 % ID/g and the Brain uptake amounted to 0.52 ± 0.05 % ID/g. In the data set on 9L xenograft (setting [4]), this compound came in with a Heart uptake of 0.63 ± 0.05 % ID/g, a Kidney uptake of 0.63 ± 0.05 % ID/g, a Liver uptake of 0.63 ± 0.05 % ID/g and a Lung uptake of 0.61 ± 0.05 % ID/g. In the data set with 9L xenograft (setting [4]), the Muscle uptake is given as 0.62 ± 0.05 % ID/g, the Pancreas uptake is 2.45 ± 0.27 % ID/g, the Skin uptake is given as 0.60 ± 0.09 % ID/g and the Spleen uptake is on record as 0.69 ± 0.05 % ID/g. In the data set with 9L xenograft (30 min after injection), the “Tumor to blood ratio” value is on record as 1.12, the Tumor/Brain ratio was found to be 1.55 and the Tumor/Muscle ratio came to 1.41. Besides, in the data set on 9L xenograft (60 min after injection), the “Tumor to blood ratio” value is listed as 1.38, the Tumor/Brain ratio was determined as 1.73 and the “Tumor/Muscle ratio (tumor to background)” value was found to be 1.45. The “In vivo metabolic stability (from bone uptake)” value with 9L xenograft (bone uptake not significant at 30 and 60 min) is “metabolically stable”. The “Time for radioactivity in heart and muscle to reach a plateau” value in the data set on 9L tumor was determined as 20 min. Besides, the “Inhibition of uptake by BCH” value with 9L glioma cells [2] (5 mM BCH (system L inhibitor), normalized to uptake in PBS) is “more than 98%”. Also, the “Inhibition of uptake by D-Met” value in the data set with 9L glioma cells [2] (D-Met (LAT1 specific inhibitor)) is reported as “very similar effect as BCH”. Also, in the data set on 9L glioma cells [2] (MeAIB (system A inhibitor) 0.5 to 5 mM), the “Inhibition of uptake by MeAIB” value is reported as “no inhibition”. The “Sodium dependence of uptake” value in the data set with 9L glioma cells [2] (Na+ replaced with choline vs PBS) was “sodium independent”.
With `N[C@@H](Cc1ccc(OCC[18F])cc1)C(=O)O` [FET, O-(2-[^18F]fluoroethyl)-L-tyrosine], the Transport subtype selectivity result in the data set with LAT2 is on record as “selectively transported via LAT2”.
